Most compounds without a hit are left out; they make up all but 2.6% or so of the library.
ERAP1 HTS inh: blocks human ERAP1 aminopeptidase activity | recombinant ERAP1, Leu-AMC fluorescence, 60 min | inhibition, % at 10.7 µM | 340,000 tested, 0.15% active | AID 652197;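 active means mean replicate inhibition of at least 30%, or all replicates individually reaching that 30% level; inactive means mean below 30% and not every replicate reaching it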;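 further: 0% = neutral control wells and 100% = L-leucinethiol positive control wells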
DENV2 CPE: DENV2-induced cell death inhibition; CPE inhibition, % at 9.99 µM; 350,000 tested, 1.7% active; DENV2-infected cells, cytopathic effect rescue, plate reader; AID 651640; in the data active means CPE inhibition above about 20%, passing the limit was not always enough; tested in BHK-21 cells;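 further: 0% = median of neutral control wells and 100% = median of positive control wells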
miR122 inh: miR-122 inhibition in Huh7 cells; Huh7 miR-122 Renilla luciferase sensor, 48 h; neutral wells = 0, positive control = 100; activation (reporter increase), % at 12.5 µM; 340,000 tested, 0.3% active; AID 602342;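 active means mean replicate activation score at least 90 and every replicate individually at or above 90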;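 further: higher luciferase means less miR-122 activity so hits act as miR-122 inhibitors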
CFTR F508del cor: CFTR F508del correction in bronchial cells | CFBE cells, YFP halide quenching; stimulated with forskolin plus potentiator P3; % fluorescence drop versus neutral controls | activity (quench increase), % at 7.58 µM | 350,000 tested, 0.36% active | AID 720511;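 active means mean added fluorescence quench of at least 8% versus neutral control, with both replicates also reaching 8%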;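 further: cells transiently co-express mutant CFTR-F508del with the halide-sensitive YFP; corrector assay measuring rescue of mutant channel to the surface after 24 h compound exposure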
GSIS activator: primary screen for activators of insulin secretion dependent on glucose, INS-1E cells, GLuc reporter luminescence; 370,000 tested, 0.61% active; activation, % at 16.6 µM; AID 743287; INS-1E GLuc reporter insulin secretion, 2-3 h;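 active means lowest replicate activation of at least 40%, so every replicate reaches that level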;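 further: 0% = median of neutral control wells and 100% = median of IBMX positive control wells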
E-sel inducer: induces E-selectin expression in human endothelial cells | P16581 | HUVEC E-selectin immunofluorescence imaging; normalized: neutral wells 0, TNF-alpha wells 100 | activation, % at 7.58 µM | 260,000 tested, 0.37% active | AID 686992;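 active means mean E-selectin-positive cell signal at least 10% of the positive control, reached in at least 60% of replicates, without over 20% cell loss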
Target sequence (P16581 whole entry, looked up): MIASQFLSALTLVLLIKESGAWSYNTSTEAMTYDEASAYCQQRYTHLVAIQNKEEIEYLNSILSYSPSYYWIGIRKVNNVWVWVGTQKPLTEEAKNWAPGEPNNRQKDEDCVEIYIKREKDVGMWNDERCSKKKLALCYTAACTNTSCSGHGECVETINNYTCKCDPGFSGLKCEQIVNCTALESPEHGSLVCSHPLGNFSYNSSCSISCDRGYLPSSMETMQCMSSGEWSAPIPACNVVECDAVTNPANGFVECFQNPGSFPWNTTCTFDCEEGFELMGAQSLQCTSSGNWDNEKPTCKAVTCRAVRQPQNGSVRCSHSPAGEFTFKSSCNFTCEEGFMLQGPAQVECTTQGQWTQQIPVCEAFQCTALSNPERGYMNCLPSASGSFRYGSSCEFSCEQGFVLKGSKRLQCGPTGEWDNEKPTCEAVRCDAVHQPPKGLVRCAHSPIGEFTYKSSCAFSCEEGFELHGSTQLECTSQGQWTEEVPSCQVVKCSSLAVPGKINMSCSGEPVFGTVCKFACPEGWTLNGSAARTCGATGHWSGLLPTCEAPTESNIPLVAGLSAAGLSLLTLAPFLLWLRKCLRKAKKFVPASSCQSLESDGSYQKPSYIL
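System: HUVEC, human umbilical vein endothelial cells; quantity: 3,000 cells/well; buffer or medium: EGM-2 medium, gelatin-coated wells; dosing: single-point compound dose; detection: immunofluorescence imaging; evaluation: % PE-positive cells; benchmarks: TNF-alpha, DMSO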
* marks the source's active call; other numbers are inactive results; ? = inconclusive; / = no result shown; ! = a repeat was not active; [ ] = remark or other dose.

SMILES | ERAP1 HTS inh | DENV2 CPE | miR122 inh | CFTR F508del cor | GSIS activator | E-sel inducer
C[C@H](CO)N1C[C@H](C)[C@@H](CN(C)C(=O)Nc2ccccc2)Oc2ccc(NS(=O)(=O)c3cccs3)cc2C1=O | -2 | -1 | / | -2 | 6 | /
CC1(C)CC(NCCN2CCN(C3=CC(=C(C#N)C#N)CC(C)(C)C3)CC2)=CC(=C(C#N)C#N)C1 | -5 | 5 | / | -4 | -30 | /
O=C1NN(c2ccc(Br)cc2)C(=O)/C1=C\c1ccc(O)cc1O | 0 | 14 | 1 | -1 | -13 | /
CC=Cc1ccc2n(c1=O)C[C@H]1[C@H](CO)[C@@H](C(=O)NCCC)[C@@H]2N1CC1CCCC1 (mixture of isomers) | 0 | -2 | / | / | -5 | 0
C[C@@H]1CN([C@H](C)CO)C(=O)c2cc(NC(=O)CCC(F)(F)F)ccc2O[C@@H](C)CCCCO[C@@H]1CN(C)CC1CCCCC1 | / | -12 | -3[16.7 µM] | 0 | -5 | -1
Cc1ccccc1NC(=O)c1cc[n+]([O-])cc1 | -7 | -1 | -5 | 2 | -3 | 41*
C[C@H](CO)N1C[C@H](C)[C@@H](CN(C)Cc2ccccc2)Oc2ccc(N(C)C)cc2CC1=O | 0 | 6 | 16[16.7 µM] | 1 | -8 | 0
COCC(=O)N(C)C[C@H]1Oc2ncc(C#Cc3ccc(OC)cc3)cc2C(=O)N([C@@H](C)CO)C[C@H]1C | -3 | 5 | -9[16.7 µM] | 0 | 9 | 0
C[C@H]1CN([C@@H](C)CO)S(=O)(=O)c2ccc(C#CC3CC3)cc2O[C@H]1CN(C)Cc1ccccc1F | -2 | -4 | 5[16.7 µM] | 6 | -22 | 0
CC(C)Oc1ncnc2c1[nH]c1ccccc12 | -2 | 6 | -2 | 10* | -31 | /
COc1ccc(NC(=O)N(C)C[C@@H]2Oc3ccc(NC(=O)C4CC4)cc3C(=O)N([C@@H](C)CO)C[C@H]2C)cc1 | 0 | -13 | 8[16.7 µM] | 0 | 2 | 1
O=C(C(=O)N(C1CCCCC1)C1CCCCC1)c1ccccc1 | -3 | 8 | / | 0 | 73* | 0
Cc1cn2c(N)c(C=C3C=C(Cl)C(=O)C(Cl)=C3)c(=O)nc2s1 | 0 | 16 | / | 0 | -24 | 142*
CCCCc1cc(=O)oc2cc(C)cc(OCC(=O)N3CCC(C(N)=O)CC3)c12 | 3 | 61* | 1 | 0 | 3 | /
C=CCn1nnnc1SCC(=O)Nc1ccc(C(=O)OC)cc1 | -2 | -5 | / | -3 | -5 | 0
C/C=C/c1ccc(C2[C@H]3CNC[C@@H]2N3Cc2nccs2)cc1 (stereo partly drawn) | 0 | 39*! | / | 2 | 3 | 0
CCCCc1c(-c2ccccc2OC)ncn1Cc1ccc(-c2ccccc2)cc1 | -1 | 15 | / | 4 | -25 | 0
CCC(=O)Nc1cccc(NC(=O)c2cc3ccccc3o2)c1 | / | / | -8 | / | -7 | /
CC(=O)Nc1ccc(Cl)c(-c2nc3ncccc3o2)c1 | -1 | ? | 4 | -1 | 58* | 0
O=C(C[C@H]1CC[C@H](NC(=O)C2CCOCC2)[C@@H](CO)O1)NCC1CC1 | -1 | 34* | / | -1 | 14 | -1
O=C(COc1ccc(F)cc1)Nc1ccc2c(c1)OCCO2 | 0 | 102* | / | -1 | -5 | -2
N#Cc1cccc(-c2ccc(C3[C@H]4CNC[C@@H]3N4Cc3cc(-c4ccccc4)on3)cc2)c1 (stereo partly drawn) | -1 | 1 | / | -1 | 72*! | 0
CCCNC(=O)N1CC2(C1)[C@H](c1ccccc1)[C@@H](CO)N2Cc1ccccc1 | -2 | -5 | / | -3 | -1 | 0
O=C(C[C@@H]1C=C[C@H](NC(=O)Nc2ccc(C(F)(F)F)cc2)[C@@H](CO)O1)NCc1cccc(F)c1 | 2 | 12 | -8[16.7 µM] | -1 | -2 | -1
C/C=C/c1ccc([C@H]2[C@@H](CO)N(C(C)=O)[C@H]2CNC(=O)c2ccccc2)cc1 | -1 | 24* | 21[16.7 µM] | 0 | 6 | 0
Nc1sc(Cc2ccccc2)cc1C(=O)c1c(-c2ccccc2)[nH]c2ccccc12 | / | 84* | / | 1 | -14 | 1
COc1cccc(C(=O)Nc2ccc3c(c2)OC[C@H](C)NC[C@H](C)[C@@H](OC)CN(C)C3=O)c1 | 0 | 25* | / | 0 | -4 | 0
COCC(=O)N1CC2(C1)CN(Cc1cccc(Cl)c1)[C@@H](CO)c1[nH]c3cc(OC)ccc3c12 | -1 | 0 | / | 0 | -16 | 0
